# Screening results as filed in PubChem BioAssay.
# These entries were drawn from the full list.
# HKDC1 activator – HKDC1 hexokinase activators, primary screen, biochemical, fluorescence, uHTS. Q2TB90. recombinant HKDC1, G6PDH/diaphorase resazurin fluorescence; hits give low values. activity change, negative = activation, % at 20 µM. actives 0.056% (n = 340,000). AID 493187, 2011;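 active = activation of 40% or more at 20 µM, a change of -40% or lower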
# Target sequence (Q2TB90 whole entry, looked up): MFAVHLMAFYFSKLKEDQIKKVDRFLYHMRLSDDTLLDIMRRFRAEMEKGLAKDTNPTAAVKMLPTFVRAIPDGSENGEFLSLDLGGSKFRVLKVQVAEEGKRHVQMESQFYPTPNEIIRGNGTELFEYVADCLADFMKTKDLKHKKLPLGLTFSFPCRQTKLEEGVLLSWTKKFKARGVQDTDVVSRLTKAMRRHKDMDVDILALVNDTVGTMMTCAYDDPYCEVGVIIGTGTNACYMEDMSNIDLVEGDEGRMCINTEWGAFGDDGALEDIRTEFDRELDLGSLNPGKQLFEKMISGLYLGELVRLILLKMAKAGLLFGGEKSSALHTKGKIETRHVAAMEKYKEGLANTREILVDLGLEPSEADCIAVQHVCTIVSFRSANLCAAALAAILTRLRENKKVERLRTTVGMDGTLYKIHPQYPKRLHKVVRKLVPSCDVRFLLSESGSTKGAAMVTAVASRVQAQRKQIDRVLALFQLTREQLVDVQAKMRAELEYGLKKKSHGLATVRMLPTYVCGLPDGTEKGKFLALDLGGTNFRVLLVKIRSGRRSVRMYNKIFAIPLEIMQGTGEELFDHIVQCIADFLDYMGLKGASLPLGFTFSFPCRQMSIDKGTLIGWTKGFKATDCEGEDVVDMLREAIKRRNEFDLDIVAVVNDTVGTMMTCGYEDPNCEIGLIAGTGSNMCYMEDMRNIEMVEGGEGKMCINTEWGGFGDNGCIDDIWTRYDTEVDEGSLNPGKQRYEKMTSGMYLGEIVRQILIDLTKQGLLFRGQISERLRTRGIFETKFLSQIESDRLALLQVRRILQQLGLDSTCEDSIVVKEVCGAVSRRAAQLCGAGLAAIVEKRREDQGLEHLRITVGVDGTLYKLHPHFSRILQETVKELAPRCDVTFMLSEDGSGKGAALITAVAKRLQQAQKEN
#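 system = in-house human HKDC1 enzyme, G6PDH and diaphorase coupling enzymes | amount = HKDC1 5 µg/mL | measured by = resorufin fluorescence from 100 µM resazurin, NADP 1 mM, Ex 525/Em 613 nm | times = enzyme reaction 90 min, room temperature, in dark | doses = single compound dose of 20 µM, 1% DMSO final | medium = Tris/MgCl2 buffer, pH 8.0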
# * marks the source's active call; other numbers are inactive results.
SMILES,HKDC1 activator
O=C(/C=C/c1cccc([N+](=O)[O-])c1)c1ccc([N+](=O)[O-])o1,55
O=C1C(Cl)=C(N2CCC(C(=O)O)CC2)C(=O)c2ccccc21,50
Cc1nc2c(c(=O)c3ccccc3n2C)c(=O)n1-c1ccc(F)cc1,51
O=C(NCCc1ccccc1)C(c1cccs1)N(C(=O)CCl)c1ccc(Cl)cc1 (stereo not given),37
COC(=O)CCC(=O)OC1(C)C(=O)C2=CN(c3ccccc3)C(c3ccc(OC)cc3)=CC2=C(Br)C1=O (stereo not given),38
O=c1c2ccccc2nc2n1CCC2,82
O=C(O)c1cccc(-n2cccc2/C=C2/NC(=O)N(c3ccc(Cl)cc3)C2=O)c1,61
NS(=O)(=O)c1ccc(N=Nc2c(=O)[nH]n3c(=O)c4c([nH]c23)CCCC4)cc1,40
O=C1/C(=C\c2ccc(Cl)c(Cl)c2)CN(C(=O)CCN2CCOCC2)C/C1=C/c1ccc(Cl)c(Cl)c1,61
O=C1c2ccc3c4c(ccc(c24)C(=O)N1c1ccc(O)cc1)C(=O)N(c1ccc(O)cc1)C3=O,56
COc1cc(N=c2ssnc2Cl)cc(OC)c1OC,-100*
CCOC(=O)c1c(NC(=O)CSc2nnnn2-c2ccc(OC)cc2)sc(C)c1C,-48*
Cc1[nH]n(-c2ccccc2)c(=O)c1/C=N/Nc1nncc(-c2ccccc2)n1,-47*
O=C(O)c1cc(O)c2c(c1)[C@@H]([C@H]1c3cc(C(=O)O)cc(O)c3C(=O)c3c(O[C@@H]4O[C@H](CO)[C@@H](O)[C@H](O)[C@H]4O)cccc31)c1cccc(O[C@@H]3O[C@H](CO)[C@@H](O)[C@H](O)[C@H]3O)c1C2=O,80
CSc1nc(N(CCO)CCO)c2sc3nc(-c4ccco4)c4c(c3c2n1)CCC4,37
N=C1N(c2ccccc2)C(=S)C(=Nc2ccccc2)N1c1ccccc1,-77*
O=C1C(C2=C(O)c3ccccc3C2=O)=Nc2ccccc21,-242*
O=C(O)CCCN1C(=O)/C(=C\C(Cl)=C\c2ccccc2)SC1=S,44
CC1=NOC(=O)/C1=C\c1ccc(-c2ccc(Cl)cc2Cl)o1,54
COC(=O)c1sc(NC(=O)CSc2nc3nc(C)cc(C)n3n2)c(C(=O)OC)c1C,35
O=C1CSC(=S)N1N=Cc1ccccc1O,-42*
N#C/C(=C(/O)CCl)c1nc2c(s1)CCc1ccccc1-2,44
Cc1cc(C2=NNC(=Nc3ccc(S(=O)(=O)N4CCOCC4)cc3)SC2)c(C)n1C,-73*
COc1ccc(S(=O)(=O)Nc2ccc(O)c3ccccc23)cc1,46
Cc1cccc(NC2=C/C(=N/S(=O)(=O)c3cccs3)c3ccccc3C2=O)c1,53
SMILES,HKDC1 activator
N=C1/C(=C\c2ccc(-c3ccc(C(=O)O)cc3)o2)C(=O)N=C2SC=C(c3ccccc3)N12,40
Cc1c(C(=O)Oc2ccc(-c3cnc4ccccc4n3)cc2)cccc1[N+](=O)[O-],-89*
COc1ccc(-c2oc(NC(=O)CCl)c(C#N)c2-c2ccc(OC)cc2)cc1,46
COc1ccccc1C1=NNC(=Nc2cccc(S(=O)(=O)N(C)C)c2)SC1,-202*
O=C(Nc1ccc(N2CCCC2)cc1)c1cccc(-c2cc3ccccc3oc2=O)c1,-40*
O=C(/C=C/c1cccc(Cl)c1)c1ccc([N+](=O)[O-])o1,61
COc1ccc([C@@H]2C[C@H](c3ccccc3)Oc3cc(OC)c(OC)c(OC)c32)cc1,37
O=C(CN(C(=O)CCC(=O)Nc1ccccn1)c1ccc2c(c1)OCO2)NCc1ccc(F)cc1,-46*
COc1ccc(C2=CC3=C(Br)C(=O)C(C)(OC(=O)C4CCCC4)C(=O)C3=CO2)cc1 (stereo not given),53
O=C(/C=C/c1cccs1)Nc1scc(-c2ccccc2)c1C(=O)O,81
Cc1onc(-c2ccccc2)c1C(=O)NNC(=S)NC(=O)/C=C/c1cccs1,-57*
O=C(CCl)N(c1ccc(Cl)cc1)c1c[nH]c2ccccc12,41
COC(=O)c1ccccc1NC1=C/C(=N\S(=O)(=O)c2cccs2)c2ccccc2C1=O,39
O=C(O)c1ccc(N2C(=O)/C(=C/c3ccc(-c4ccc([N+](=O)[O-])cc4)o3)C=C2c2ccccc2)cc1,43
Cc1ccc(/C=C/c2nc3sc(C(=O)O)c(C)c3c(=O)[nH]2)cc1[N+](=O)[O-],47
O=C1C=C(Nc2ccccc2C(=O)O)c2ccccc2C1=O,46
O=C(CSc1nc(-c2ccc(F)cc2)nc2c1Cc1ccccc1O2)Nc1cccc(C(=O)O)c1,57
CC(=O)n1cc(N(C(=O)CCl)c2ccc(C)cc2)c2ccccc21,41
O=C(O)C(Cc1ccccc1)N1C(=O)/C(=C/C=C/c2ccco2)SC1=S (stereo not given),37
CCc1ccc(S(=O)(=O)NCCc2cn3ccccc3n2)s1,39
CCOC(=O)c1c(C)[nH]c(C2=NNC(=Nc3ccc(OCC)cc3)SC2)c1C,-137*
CCN(CC)c1ccc2c(c1)oc(=O)c1c(Cl)cc(=O)oc12,49
Cc1ccc(N=c2ssnc2Cl)cc1,-51*
Cc1cc(C)nc(/N=c2/ssnc2Cl)c1,-137*
CCCC(NC(=O)Cc1c(C)c2cc3c(C)c(C)oc3c(C)c2oc1=O)C(=O)N[C@@H](Cc1ccccc1)C(=O)O (stereo not given in full),52
SMILES,HKDC1 activator
COC1=CC(=O)C=C(OC)C1=O,66
COc1ccc(NC(=O)Cc2c[nH]c3ccccc23)cc1S(=O)(=O)N1CCCCC1,49
CN(C)C(=O)/C(C#N)=C\c1cc(Br)c(Sc2ccc(Cl)cc2)o1,35
c1ccc2oc(C3=NNC(=NC4CC4)SC3)cc2c1,-47*
CCN1C/C(=C\c2cccc([N+](=O)[O-])c2)C(=O)/C(=C/c2cccc([N+](=O)[O-])c2)C1,43
Cc1ccc(C(=O)c2c(C)oc3c2C(=O)C(=O)c2ccccc2-3)cc1,48
COc1cc(N=c2ssnc2Cl)cc(OC)c1,-51*
CC(=O)NC1C(=O)N(CCN2CCOCC2)c2ccc(F)cc21 (stereo not given),79
CCCCN(CCCC)C(=S)N/N=C/c1c(C)[nH]n(-c2ccccc2)c1=O,-41*
O=C(CN1C(=O)/C(=C2/SC(=S)N(CCS(=O)(=O)O)C2=O)c2ccccc21)Nc1cccc(C(F)(F)F)c1,36
CC(C)(C)c1ccc(-c2csc(NNC3=NCCCCC3)n2)cc1,-61*
COCCN(C(=O)COC(=O)c1cc2c(s1)CCC2)c1c(N)n(Cc2ccccc2)c(=O)[nH]c1=O,35
N=C1/C(=C\c2coc3ccccc3c2=O)C(=O)N=C2SC(c3ccncc3)=NN12,45
CCOC(=O)N1CCN(c2cc(NCCC(=O)O)c3c4c(onc24)-c2ccccc2C3=O)CC1,37
CCOC(=O)c1sc(NC(=O)CSc2nnc(Cc3ccccc3)o2)c(C#N)c1C,-40*
C=CCn1c(SCC(=O)Nc2sc3c(c2C#N)CCC(C)C3)nc2cc(C(=O)O)ccc2c1=O (stereo not given),39
Oc1ccc(O)c(Cc2nc3ccccc3s2)c1,45
COc1cccc2cc(C(=O)Nc3ccc(F)cc3)c(=Nc3ccc(C(=O)O)cc3)oc12,77
Cc1ccc(S(=O)(=O)N2CCN(C(=O)CN3C(=O)NC4(CCCCC4)C3=O)CC2)c(C)c1,38
CC(=NNC(=S)N1CCN(C2CCCCCC2)CC1)c1ccccn1,-42*
O=C1C=C(Nc2ccc(F)cc2)c2ccccc2C1=O,42
C=CCOc1ccc(C=NNc2ccc(S(=O)(=O)Nc3ccccc3C(=O)O)cc2[N+](=O)[O-])cc1OC,51
O=C(O)c1ccccc1-c1c2cc(I)c(=O)c(I)c-2oc2c(I)c(O)c(I)cc12,69
Cc1cc(O)c(C=O)c2c1C(=O)Oc1c(CO)c(O)c3c(c1O2)C(O)OC3=O (stereo not given),37
CC(=O)N1CCN(C2c3cccc4cccc(c34)C2NS(=O)(=O)c2ccccc2)CC1 (stereo not given),-49*
Cn1c(SSc2ccc(-c3cccnc3)n2C)ccc1-c1cccnc1,-341*
O=C(N/N=C/c1ccccc1OC(=O)c1ccc2c(c1)OCO2)c1ccccc1,-48*
COc1cc(/C=C2/C(=O)NN(c3ccc(Cl)c(Cl)c3)C2=O)cc([N+](=O)[O-])c1O,50
